Assay outcomes as filed in PubChem BioAssay.
TRPC4 inh = inhibitors of mouse TRPC4 channel, primary screen, Fluo4 calcium, HEK293 TRPC4beta/mu-opioid cells; Short transient receptor potential channel 4 (Mus musculus), Q9QUQ5; DAMGO-evoked Fluo4 calcium flux; stronger effect = lower value; B-score at 10 µM; actives 0.39% (n = 300,000);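 active = B-score over 3 SD under the library average, no early fluorescence shift, positive overall ratio signal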
Target sequence (Q9QUQ5 whole entry, looked up): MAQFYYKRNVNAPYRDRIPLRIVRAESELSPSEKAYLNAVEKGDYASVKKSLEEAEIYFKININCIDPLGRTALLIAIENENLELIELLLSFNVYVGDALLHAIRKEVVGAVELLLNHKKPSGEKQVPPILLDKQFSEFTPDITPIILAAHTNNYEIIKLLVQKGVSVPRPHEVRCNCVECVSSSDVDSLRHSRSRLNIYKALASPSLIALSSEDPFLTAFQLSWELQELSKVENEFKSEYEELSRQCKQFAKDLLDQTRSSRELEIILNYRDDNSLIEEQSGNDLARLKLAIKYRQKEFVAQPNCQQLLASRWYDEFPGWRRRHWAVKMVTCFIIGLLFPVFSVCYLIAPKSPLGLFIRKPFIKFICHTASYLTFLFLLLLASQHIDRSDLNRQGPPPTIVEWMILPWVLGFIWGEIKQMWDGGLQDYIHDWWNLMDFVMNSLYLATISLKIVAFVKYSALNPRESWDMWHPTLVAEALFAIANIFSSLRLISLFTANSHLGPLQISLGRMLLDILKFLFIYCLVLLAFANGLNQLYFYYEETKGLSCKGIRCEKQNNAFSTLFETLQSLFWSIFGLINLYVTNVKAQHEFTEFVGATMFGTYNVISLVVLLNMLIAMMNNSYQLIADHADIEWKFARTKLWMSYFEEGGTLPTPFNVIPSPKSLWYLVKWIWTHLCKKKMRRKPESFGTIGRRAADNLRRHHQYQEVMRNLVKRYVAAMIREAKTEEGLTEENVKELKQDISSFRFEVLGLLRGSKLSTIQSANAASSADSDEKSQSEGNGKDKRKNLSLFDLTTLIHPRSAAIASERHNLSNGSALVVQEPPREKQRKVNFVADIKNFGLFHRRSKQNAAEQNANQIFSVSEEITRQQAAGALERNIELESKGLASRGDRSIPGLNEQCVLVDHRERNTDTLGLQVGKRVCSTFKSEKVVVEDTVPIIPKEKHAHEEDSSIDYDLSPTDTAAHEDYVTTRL
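test system = HEK293 cells with stable TRPC4beta plus mu-opioid receptor expression | detection = Fluo4 Ca2+ flux fluorescence | read-out = integrated fluorescence ratio relative to baseline, converted to per-well B score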
TRPC6 inh = mouse TRPC6 channel inhibitors, primary screen, cell-based, HEK293, membrane potential dye. Short transient receptor potential channel 6 (Mus musculus), Q61143. actives 1.1% (n = 310,000). ACh-evoked depolarization; stronger effect = lower value. B-score at 10 µM;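 active = B-score under library mean minus 3 SD, initial fluorescence not abnormally high, positive integrated signal ratio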;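 also: B-score derived from integrated fluorescence ratio over the kinetic read; more negative B-score means stronger inhibition of depolarization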
TRPC4 potent = positive allosteric modulators of TRPC4, primary screen, cell-based, mouse TRPC4beta, HEK293 mu-opioid, Fluo-4 calcium. AID 2227, 2009. DAMGO EC20, Fluo-4 Ca2+ flux; stronger effect = higher value. actives 0.42% (n = 310,000). Short transient receptor potential channel 4 (Mus musculus), Q9QUQ5. B-score at 10 µM;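 active = B-score of calcium response area above 5 SD of library B-scores, with initial fluorescence ratio within 5 SD of library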
TRPC6 act = mouse TRPC6 channel activators, primary screen, cell-based, HEK293, membrane potential dye; Short transient receptor potential channel 6 (Mus musculus), Q61143; HEK293-TRPC6 membrane potential dye fluorescence; stronger effect = higher value; B-score at 10 µM; actives 0.13% (n = 310,000); AID 2550, 2010;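 active = B-score of the integrated fluorescence ratio above library mean plus 3 SD, and starting fluorescence ratio within library mean plus 5 SD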;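 also: higher score means more depolarization so channel activation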
TRPC4 act = activators of mouse TRPC4 channel, primary screen, Fluo4 calcium, HEK293 TRPC4beta/mu-opioid cells; Short transient receptor potential channel 4 (Mus musculus), Q9QUQ5; Fluo4 calcium fluorescence; stronger effect = higher value; B-score at 10 µM; actives 0.49% (n = 310,000); AID 2237, 2010;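 active = B-score above 5 SD of library B-scores, and initial fluorescence ratio not above library mean plus 5 SD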;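 also: positive B-score marks a calcium rise read as TRPC4 activation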
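system = HEK293 cells stably co-expressing mouse TRPC4beta and mu-opioid receptor | schedule = Fluo4 dye loading 45 min at room temperature, 110 s recording | measure = B-scored integrated calcium fluorescence ratio | signal = Fluo4 calcium-sensitive dye fluorescence, kinetic, 1 Hz baseline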
TRPC4 sel inh 2 = second check of whether TRPC6 inhibitors also affect mouse TRPC4; shares compounds with TRPC6 inh; inhibition, % at 10 µM; AID 2776; HEK293 TRPC4/MOR, membrane potential dye fluorescence; channel activated by saturating DAMGO dose; actives 42% (n = 920);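 active = compounds whose fluorescence signal differed from control wells by over 3 SD, either direction, in both duplicate plates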
TRPC4 spec = mouse TRPC4 modulation by TRPC6 hits, confirmation, selectivity assay for TRPC6 inhibitor project, cell-based, HEK293 TRPC4/mu-opioid, membrane potential dye; membrane potential fluorescence; actives 61% (n = 920); shares compounds with TRPC6 inh; activity change, negative = inhibition, % at 10 µM;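 active = rise or fall in signal beyond 3 SD of buffer-only wells in both replicate plates, either sign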;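 also: integrated kinetic ratio of fluorescence range over baseline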
HEK293 MPD ctr 2-1 = nonspecific membrane potential effects, parental HEK293, confirmation, counter-screen for TRPC6 inhibitor project, cell-based, second counter screen; shares compounds with TRPC6 inh; parental HEK293 membrane potential dye fluorescence; maximal acetylcholine challenge after compound addition; signal change vs control, % at 10 µM; actives 31% (n = 920); AID 2779, 2010;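 active = membrane potential signal moving either way by over 3 SD of the maximum-effect control, in both duplicate plates, meaning non-specific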
HEK293 MPD ctr-1 = membrane potential modulation in parental HEK293, confirmation, counter-screen for TRPC6 inhibitor project, cell-based | shares compounds with TRPC6 inh | parental HEK293 membrane potential dye fluorescence | membrane potential signal change, % at 10 µM | actives 60% (n = 920) | AID 2780, 2010;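 active = membrane potential signal shifting up or down by more than 3 SD of buffer-only wells, on both duplicate plates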
HEK293 MPD ctr-2 = parental HEK293 membrane potential modulation, confirmation, counter-screen for TRPC6 modulator project, cell-based | membrane potential signal change, % at 10 µM | AID 488924, 2010 | membrane potential dye fluorescence | actives 51% (n = 2,400) | shares compounds with TRPC6 inh;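 active = membrane potential signal moves up or down beyond 5 SD from buffer-only wells, on both duplicate plates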
HEK293 MPD ctr 2-2 = second counter-screen for TRPC6 modulators: effect in parental HEK293 cells; inhibition, % at 10 µM; membrane potential dye fluorescence; after compound, maximal acetylcholine stimulation; AID 488926; shares compounds with TRPC6 inh; actives 14% (n = 2,400);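 active = membrane potential signal drops by more than 5 SD from the mean control signal, in both duplicate plates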
TRPC4/MOR mod = TRPC4 modulation by TRPC6 hit compounds, confirmation, selectivity assay for TRPC6 modulator project, cell-based, HEK293 TRPC4/mu-opioid, membrane potential dye, mouse; shares compounds with TRPC6 inh; membrane potential fluorescence; percent change from control (negative = decrease, positive = increase), % at 10 µM; actives 69% (n = 2,400); AID 488927, 2010;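 active = membrane potential signal moved up or down beyond 5 SD of buffer control wells, in both duplicate plates, actives on both sides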
TRPC4/MOR inh 2 = second check of whether TRPC6 modulators also affect mouse TRPC4; HEK293 TRPC4/mu-opioid, membrane potential dye fluorescence; stimulated with maximal-effect DAMGO; shares compounds with TRPC6 inh; inhibition, % at 10 µM; actives 55% (n = 2,400);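 active = drop in membrane potential signal beyond 5 SD of the control wells in both duplicate plates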;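 also: TRPC4 counter screen for TRPC6 hits run under conditions tuned for TRPC6 not TRPC4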
TRPC6 inh conf = mouse TRPC6 channel inhibitors, confirmation, HEK293 cells, membrane potential dye, duplicate; shares compounds with TRPC6 inh; ACh-evoked depolarization; inhibition, % at 10 µM; actives 43% (n = 3,300); AID 488960, 2010;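 active = fluorescence ratio falls more than 5 SD below the full-stimulation control mean, in both duplicate runs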;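 also: integrated fluorescence ratio of peak minus minimum over baseline after agonist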
TRPC6 act conf = mouse TRPC6 channel activators, confirmation, HEK293 cells, membrane potential dye, duplicate; shares compounds with TRPC6 inh; HEK293-TRPC6 membrane potential dye fluorescence, FDSS; activation, % at 10 µM; actives 11% (n = 2,800);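 active = ratio signal rise beyond 5 SD above unstimulated control wells' mean, seen in both duplicate runs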
A number is an active result; i = inactive; nt = no result shown. Only some compounds are listed: those with a hit (about 2.3% of all), similar ones and a draw of the others.

SMILES | TRPC4 inh | TRPC6 inh | TRPC4 potent | TRPC6 act | TRPC4 act | HEK293 MPD ctr-2 | HEK293 MPD ctr 2-2 | TRPC4/MOR mod | TRPC4/MOR inh 2 | TRPC6 inh conf | TRPC6 act conf | others
CCCS(=O)(=O)c1c(S(=O)(=O)CCC)c2ccc(C(N)=O)cn2c1C(=O)OC | i | i | i | i | i | nt | nt | nt | nt | nt | nt
O=C(CN1CCN(c2ccc(F)cc2)CC1)NC(=O)NCc1ccco1 | i | i | i | i | i | nt | nt | nt | nt | nt | nt
O=C(CSc1ccc2nnc(-c3cccnc3)n2n1)Nc1ccccc1C(F)(F)F | i | i | i | i | i | nt | nt | nt | nt | nt | nt
COCCN(C(=O)COC(=O)c1c(NC(C)=O)sc(C)c1C)c1c(N)n(Cc2ccccc2)c(=O)[nH]c1=O | i | i | i | i | i | nt | nt | nt | nt | nt | nt
COCC(=O)N1CCC(Oc2ccc(C(=O)NCc3cc(C)n(C)n3)cc2)CC1 | i | i | i | i | i | nt | nt | nt | nt | nt | nt
O=[N+]([O-])c1ccc(N=Nc2c(Cl)cc(O)cc2Cl)cc1 | i | -9.6 | i | i | i | nt | nt | nt | nt | 114% | i | TRPC4 sel inh 2=27%;TRPC4 spec=5.7%;HEK293 MPD ctr 2-1=-26%;HEK293 MPD ctr-1=i
Cn1cc(C(=O)N/N=C/C2=C(N3CCOCC3)C(=C\c3ccccc3)/CC2)ccc1=O | i | i | i | i | i | nt | nt | nt | nt | nt | nt
COc1cccc(NC(=O)CN2C(=O)NC(C)(c3ccc(C)cc3)C2=O)c1 (stereo not given) | i | i | i | i | i | nt | nt | nt | nt | nt | nt
COc1ccc(-n2cnnc2SCc2csc(-c3ccccc3)n2)cc1 | i | -5.2 | i | i | i | i | i | 14% | i | 43% | nt
Cc1ccc(-c2cc(C(=O)NCCCN3CCOCC3)c3ccccc3n2)cc1C | i | i | i | i | i | nt | nt | nt | nt | nt | nt
O=C(Nc1ccc(Cl)cc1)c1ccc(-n2cncn2)c([N+](=O)[O-])c1 | i | -5.49 | i | i | i | -106.5% | i | i | 56.0% | i | i
Cc1cc(N2CCN(C)CC2)ccc1NC(=O)c1ccc(-c2ccc(Cl)cc2)o1 | i | -9.02 | i | i | 50 | nt | nt | nt | nt | 66.7% | i | TRPC4 sel inh 2=16.0%;TRPC4 spec=2.7%;HEK293 MPD ctr 2-1=i;HEK293 MPD ctr-1=-334.0%
O=C1c2cnc3ncnn3c2CC2c3ccccc3CCN12 (stereo not given) | i | -5 | i | i | i | -105% | i | -20% | i | i | i
O=C(CCN1C(=O)c2ccccc2S1(=O)=O)NCc1ccccc1Cl | i | i | i | i | i | nt | nt | nt | nt | nt | nt
Cn1c(-c2ccccc2)cnc1NCc1cc2c(cc1[N+](=O)[O-])OCO2 | i | -5.6 | i | i | i | i | i | -24% | 68% | i | i
Cc1cc(C)c2nc(N3CCN(C(=O)c4cccs4)CC3)sc2c1 | i | -6.48 | i | i | i | i | i | i | i | i | i
Cc1cc(=O)c(C(=O)O)nn1-c1ccccc1Cl | i | i | i | i | i | nt | nt | nt | nt | nt | nt
CN(C)CCCN1c2ccc([N+](=O)[O-])cc2CCc2cc([N+](=O)[O-])ccc21 | i | -12 | i | i | i | -358% | 86% | -60% | 84% | 83% | i
CCOC(=O)Cc1csc(NC(=O)NC2(C(F)(F)F)Oc3ccc(Cl)cc3O2)n1 (stereo not given) | i | i | i | i | i | nt | nt | nt | nt | nt | nt
N=c1c(C(=O)NCC2CCCO2)cc2c(=O)n3ccccc3nc2n1Cc1ccco1 (stereo not given) | i | -5.28 | i | i | i | i | 75.5% | 13.0% | i | i | i
Cc1ccc2[nH]c(=O)c(CN(CCCN(C)C)C(=S)NCCc3ccccc3)cc2c1 | i | i | i | i | i | nt | nt | nt | nt | nt | nt
CCn1c(/C=C/Nc2ccccc2)[n+](CC)c2ccc(Cl)cc21 | i | -5.2 | i | i | i | -186% | i | -34% | 56% | 50% | i
O=C(C1=COCCO1)N1CCN(C(c2ccccc2)c2ccccc2)CC1 | i | -7.03 | i | i | i | nt | nt | nt | nt | i | nt | TRPC4 sel inh 2=i;TRPC4 spec=1.6%;HEK293 MPD ctr 2-1=i;HEK293 MPD ctr-1=1.7%
Cc1ccc(Nc2c(-c3ccccc3)nc3cnccn23)cc1 | i | i | i | i | i | nt | nt | nt | nt | nt | nt
COc1ccc(N2CC(C(=O)N3CCN(Cc4ccc5c(c4)OCO5)CC3)CC2=O)cc1 (stereo not given) | i | i | i | i | i | nt | nt | nt | nt | nt | nt
Cc1nc(=S)c2ccccc2[nH]1 | i | i | i | i | i | nt | nt | nt | nt | nt | nt
Cn1c(=O)[nH]c(=O)c2c1nc(SCCCO)n2CCCc1ccccc1 | i | i | i | i | i | nt | nt | nt | nt | nt | nt
CCN(CC)S(=O)(=O)c1cccc(NC(=O)CNC2CCCCCC2)c1 | i | -6.48 | i | i | i | i | i | i | 65.5% | 43.0% | i
COc1cc(OC)c(C(=O)Nc2ccncc2)cc1OC | i | -5.1 | i | i | i | i | 72% | -8.5% | 36% | 46% | i
